Data on 18 compounds can be found in ChEMBL document CHEMBL1149424, “Synthesis of functionalized 1,8-naphthyridinones and their evaluation as novel, orally active CB1 receptor inverse agonists” (Bioorg Med Chem Lett, 2006).

Broadly, the IC50 is the concentration at which inhibition is half-maximal. The term clearance denotes a measure of how efficiently the substance is removed, as volume per time. The half-life is the time in which the quantity being followed falls by half. As usually defined, the Kp is the ratio of the level in a tissue or fluid to that in plasma or blood. The term bioavailability denotes the share of a dose that reaches the circulation, judged against a reference dose that is usually intravenous.

Data set [1] has as its target Cannabinoid receptor 1 (Homo sapiens, UniProt P21554). In words: Binding affinity at the CB1 receptor.
The target in data set [2] is Cannabinoid receptor 2 (Homo sapiens, UniProt P34972). Put plainly: Binding affinity at the CB2 receptor.
Data set [3] relates to Mus musculus. In words: Reduction in body weight overnight (18 hrs) in wild type C57BL/6 mice at 10 mg/kg. The class given is functional. Further details: scale not given: the % may be the effect or the level left. Put shortly: (§1)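 Ad libitum fed 12-week-old male C57BL/6 mice, n = 12 per group, given the compound orally at 1, 3 or 10 mpk in 0.225% methylcellulose/10% Tween 80 about 30 min before the dark phase. Food intake measured at 2 h and overnight. Overnight (18 h) body weight gain recorded and compared with vehicle.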

A short description of data set [4]: Plasma clearance in rhesus macaque. The class given is ADME, organism-based, Macaca mulatta. Particulars: rhesus monkey.
Data set [5] in a line: Half life in Sprague-Dawley rat. Particulars: in vivo. It is filed as ADME, organism-based.
Data set [6] concerns Rattus norvegicus. Put plainly: Reduction in food intake in SD rat at 18 hrs after administration of 0.3 mg/kg, po. Further details: scale not given: the % may be the effect or the level left. The class given is functional, Sprague-Dawley. A digest of the protocol: (§2)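 Diet-induced obese Sprague–Dawley rats, six per treatment group, dosed orally with the compound in 10% Tween 80 in water 30–60 min before dark onset. Food cups weighed every 5 min in an automated system over the 18 h after dosing. Overnight body weight change also recorded. Suppression is expressed relative to vehicle-treated controls.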

The nature of data set [7]: Rat brain to plasma ratio at 0.25 hrs post iv dosing. As to conditions: Sprague-Dawley. It is filed as ADME, organism-based. A digest of the protocol: (§3)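 Sprague–Dawley rats were dosed intravenously as part of a pharmacokinetic profile. Brain and plasma concentrations were sampled at 0.25 h and at 4 h post-dose and expressed as a brain-to-plasma ratio.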
Data set [8] has as its system Rattus norvegicus. Put plainly: Reduction in food intake in SD rat at 18 hrs after administration of 1.0 mg/kg, po. It is filed as functional, Sprague-Dawley. Further details: scale not given: the % may be the effect or the level left. Put shortly:
as §2

Data set [9] in a line: Plasma clearance in C57BL/6 mouse. It is filed as ADME, organism-based.
Data set [10] can be described thus: Half life in Beagle dog. The class given is ADME, organism-based, Canis lupus familiaris. As to conditions: in vivo.
Data set [11] can be described thus: Oral bioavailability in rhesus macaque. The class given is ADME, organism-based, Macaca mulatta. Particulars: rhesus monkey, in vivo.
The nature of data set [12]: Oral bioavailability in Beagle dog. The class given is ADME, organism-based, Canis lupus familiaris. Particulars: in vivo.
Data set [13] in a line: Half life in rhesus macaque. It is filed as ADME, organism-based, Macaca mulatta. As to conditions: rhesus monkey, in vivo.
A short description of data set [14]: Half life in C57BL/6 mouse. It is filed as ADME, organism-based. Particulars: in vivo.
The test system of data set [15] is Rattus norvegicus. Put plainly: Reduction in food intake in SD rat at 18 hrs after administration of 3.0 mg/kg, po. It is filed as functional, Sprague-Dawley. Also noted: scale not given: the % may be the effect or the level left. Put shortly: as §2
The test system of data set [16] is Mus musculus. In words: Reduction in food intake in wild type C57BL/6 mice at 2 hrs after administration of 10 mg/kg, po. It is filed as functional. Further details: scale not given: the % may be the effect or the level left. A digest of the protocol: as §1
Data set [17] is described as follows: Rat brain to plasma ratio at 4 hrs post iv dosing. It is filed as ADME, organism-based. As to conditions: Sprague-Dawley. Put shortly:
as §3

The nature of data set [18]: Oral bioavailability in C57BL/6 mouse. It is filed as ADME, organism-based. As to conditions: in vivo.
Data set [19] is described as follows: Plasma clearance in Sprague-Dawley rat. It is filed as ADME, organism-based.
Data set [20] in a line: Plasma clearance in Beagle dog. It is filed as ADME, organism-based, Canis lupus familiaris.
Data set [21] can be described thus: Oral bioavailability in Sprague-Dawley rat. It is filed as ADME, organism-based. As to conditions: in vivo.

Sequence of Cannabinoid receptor 2 (P34972 whole entry): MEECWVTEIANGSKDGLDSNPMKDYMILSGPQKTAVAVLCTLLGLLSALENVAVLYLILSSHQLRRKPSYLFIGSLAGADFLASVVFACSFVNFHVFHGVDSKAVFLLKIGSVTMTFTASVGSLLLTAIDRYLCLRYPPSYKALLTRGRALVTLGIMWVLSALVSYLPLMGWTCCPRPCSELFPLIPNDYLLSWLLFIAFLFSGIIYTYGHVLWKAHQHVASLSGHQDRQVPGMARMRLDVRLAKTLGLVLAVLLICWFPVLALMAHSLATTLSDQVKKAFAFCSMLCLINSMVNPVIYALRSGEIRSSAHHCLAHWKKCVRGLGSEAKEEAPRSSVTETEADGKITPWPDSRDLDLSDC
Sequence of Cannabinoid receptor 1 (P21554 whole entry): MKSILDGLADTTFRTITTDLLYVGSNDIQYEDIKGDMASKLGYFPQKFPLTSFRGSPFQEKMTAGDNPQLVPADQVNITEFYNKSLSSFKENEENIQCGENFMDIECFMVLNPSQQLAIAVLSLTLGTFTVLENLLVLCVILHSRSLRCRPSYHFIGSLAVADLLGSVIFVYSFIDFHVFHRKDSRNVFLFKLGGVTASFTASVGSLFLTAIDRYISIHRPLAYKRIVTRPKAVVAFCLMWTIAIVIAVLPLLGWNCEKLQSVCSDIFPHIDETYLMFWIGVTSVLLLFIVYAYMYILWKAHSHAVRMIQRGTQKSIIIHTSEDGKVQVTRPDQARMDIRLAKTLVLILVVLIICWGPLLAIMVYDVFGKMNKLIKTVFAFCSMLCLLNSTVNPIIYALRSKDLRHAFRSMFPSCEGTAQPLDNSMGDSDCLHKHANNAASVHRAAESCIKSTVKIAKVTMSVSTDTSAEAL

Consider `CC(=O)Nc1c(N(C)C)c(=O)n(C)c2nc(-c3ccc(Cl)cc3Cl)c(-c3ccc(Cl)cc3)cc12`, for which the IC50 in [1] came out at 20 nM; in data set [2], 2500 nM.
With `CC(=O)Nc1cc(=O)n(C)c2nc(-c3ccc(Cl)cc3Cl)c(-c3ccc(Cl)cc3)cc12`, the IC50 came out at 110 nM in data set [1] and 380 nM in [2].
Regarding `COCCn1c(=O)c(C(C)=O)c(NC(C)=O)c2cc(-c3ccc(Cl)cc3)c(-c3ccc(Cl)cc3Cl)nc21`, the values for the IC50 in data set [1] and in [2] were 3.7 nM and 1800 nM, respectively.
`CC(=O)Nc1c(C#N)c(=O)n(C)c2nc(-c3ccc(Cl)cc3Cl)c(-c3ccc(Cl)cc3)cc12`: the values for the IC50 in [1] and in data set [2] were 35 nM and 720 nM, respectively.
Regarding `COc1c(NC(C)=O)c2cc(-c3ccc(Cl)cc3)c(-c3ccc(Cl)cc3Cl)nc2n(C)c1=O`, the IC50 turned out to be 24 nM in data set [1] and 1100 nM in data set [2].
On to `CC(=O)Nc1c(C(C)=O)c(=O)n(Cc2ccccc2)c2nc(-c3ccc(Cl)cc3Cl)c(-c3ccc(Cl)cc3)cc12`, for which the IC50 in data set [1] was 2.3 nM; in [2], 5100 nM.
For `CC(=O)c1c(N(C)C)c2cc(-c3ccc(Cl)cc3)c(-c3ccc(Cl)cc3Cl)nc2n(C)c1=O`, in that order: 96 nM and 1400 nM.
Take `CC(=O)Nc1c(C(C)=O)c(=O)n(CC(C)C)c2nc(-c3ccc(Cl)cc3Cl)c(-c3ccc(Cl)cc3)cc12`: the IC50 was 2.3 nM in data set [1] and 6200 nM in data set [2].
For the compound `CC(=O)Nc1c(C(C)=O)c(=O)n(C)c2nc(-c3ccc(Cl)cc3Cl)c(-c3ccc(Cl)cc3)cc12` [NAPHTHYRIDINONE], the Activity in data set [3] turned out to be 88%; in [6], 22%; in [8], 39%; in [15], 68%; in data set [16] it was 49%. Moreover, the clearance in data set [4] stood at 1.4 mL/min/kg; in [9] it was 13.9 mL/min/kg; in data set [19] it was 12 mL/min/kg; in [20], 4.4 mL/min/kg. The half-life in data set [5] was greater than 480 min; in [10] it was greater than 1440 min; in [13] it was 1320 min; in [14] it was greater than 480 min. The concentration ratio (Kp) at 0.25 h in data set [7] is 0.9. The bioavailability in data set [11] stood at 96%; in data set [12] it was 100%; in [18], 70%; in data set [21], 93%. Besides, the Kp at 4 h in data set [17] amounted to 2.7. In addition, the IC50 in [2] stood at 4100 nM.
With `CC(=O)c1c(NC(=O)CO)c2cc(-c3ccc(Cl)cc3)c(-c3ccc(Cl)cc3Cl)nc2n(C)c1=O`, the values for the IC50 in [1] and in [2] were 46 nM and 3600 nM, respectively.
With `CC(=O)c1c(C)c2cc(-c3ccc(Cl)cc3)c(-c3ccc(Cl)cc3Cl)nc2n(C)c1=O`, the IC50 came out at 55 nM in [1] and 1400 nM in data set [2].
For `CC(=O)Nc1c(C(C)=O)c(=O)n(CC2CCCO2)c2nc(-c3ccc(Cl)cc3Cl)c(-c3ccc(Cl)cc3)cc12` (centres undefined), the IC50 in [1] worked out at 5.2 nM; in data set [2], 1400 nM.
For `CC(=O)Nc1c(C(C)=O)c(=O)n(CCO)c2nc(-c3ccc(Cl)cc3Cl)c(-c3ccc(Cl)cc3)cc12`, the IC50 in [1] was found to be 32 nM; in data set [2], 1500 nM.
The like results for `CC(=O)Nc1c(C)c(=O)n(C)c2nc(-c3ccc(Cl)cc3Cl)c(-c3ccc(Cl)cc3)cc12` were, in that order, 26 nM and 1500 nM.
On to `COCC(=O)Nc1c(C(C)=O)c(=O)n(C)c2nc(-c3ccc(Cl)cc3Cl)c(-c3ccc(Cl)cc3)cc12`, for which the IC50 came to 24 nM in data set [1] and 3200 nM in [2].
As to `CC(=O)Nc1c(C(C)C)c(=O)n(C)c2nc(-c3ccc(Cl)cc3Cl)c(-c3ccc(Cl)cc3)cc12`, the IC50 turned out to be 15 nM in data set [1] and 5400 nM in data set [2].
For `CC(=O)Nc1c(C(C)=O)c(=O)[nH]c2nc(-c3ccc(Cl)cc3Cl)c(-c3ccc(Cl)cc3)cc12`, in that order: 77 nM and 1400 nM.
Take `CC(=O)c1c(N)c2cc(-c3ccc(Cl)cc3)c(-c3ccc(Cl)cc3Cl)nc2n(C)c1=O`: the results for the IC50 in data set [1] and in data set [2] were 120 nM and 1100 nM, respectively.
